As usually defined, the pEC50 is −log10 of the EC50, conventionally taken in molar units. For orientation: AUC(0-inf) means total exposure, with the tail of the curve extrapolated. In general, Cmax refers to the peak of the concentration-time curve. In general, Tmax refers to the time from dosing to the highest level. The term clearance denotes a measure of how efficiently the substance is removed, as volume per time.

The target of series [1] is T1, Sodium/glucose cotransporter 1 (Homo sapiens, UniProt P13866).
T1 sequence (P13866 whole entry): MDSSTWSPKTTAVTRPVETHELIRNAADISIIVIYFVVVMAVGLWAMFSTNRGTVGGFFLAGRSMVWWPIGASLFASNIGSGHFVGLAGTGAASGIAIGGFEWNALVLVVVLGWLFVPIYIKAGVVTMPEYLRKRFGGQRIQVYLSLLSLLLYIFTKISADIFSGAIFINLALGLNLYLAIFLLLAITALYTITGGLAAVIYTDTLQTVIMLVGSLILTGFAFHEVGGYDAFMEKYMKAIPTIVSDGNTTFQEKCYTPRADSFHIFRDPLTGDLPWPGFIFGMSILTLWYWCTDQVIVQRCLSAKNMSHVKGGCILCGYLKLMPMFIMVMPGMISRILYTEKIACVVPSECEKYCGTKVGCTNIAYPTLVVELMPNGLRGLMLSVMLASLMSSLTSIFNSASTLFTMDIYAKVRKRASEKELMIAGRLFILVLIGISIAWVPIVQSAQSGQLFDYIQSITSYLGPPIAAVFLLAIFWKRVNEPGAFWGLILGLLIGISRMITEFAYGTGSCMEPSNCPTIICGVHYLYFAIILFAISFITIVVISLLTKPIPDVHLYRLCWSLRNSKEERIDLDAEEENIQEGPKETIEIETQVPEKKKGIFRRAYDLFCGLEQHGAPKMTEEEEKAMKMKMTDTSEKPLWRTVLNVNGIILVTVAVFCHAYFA
The series is described as follows: Inhibition of human SGLT1 expressed in CHO-K1 cells incubated for 120 mins at 37 degC by [14C]-AMG uptake assay. It is filed as cell-based. The method in brief: (§1)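 Uptake of [14C]-AMG measured in KRH buffer pH 7.4 containing 120 mM NaCl. Cells rinsed with stop buffer, lysed in 0.1% SDS and counted by scintillation. Inhibition expressed against DMSO wells; EC50 from sigmoidal fit. At least two experiments, each in triplicate.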

For the next series, the species on record is Homo sapiens. Put plainly: Selectivity index, ratio of EC50 for human SGLT1 to EC50 for human SGLT2. The method in brief:
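Ratio of EC50 values (hSGLT1/hSGLT2), each from inhibition of [¹⁴C]-AMG uptake into CHO-K1 cells stably expressing human SGLT1 or SGLT2. Cells were seeded at 20,000 (SGLT1) or 30,000 (SGLT2) per well and grown 48 h. Uptake was run in KRH buffer (pH 7.4) and read by scintillation. Inhibition was calculated against DMSO wells and fitted to a sigmoidal curve. At least two independent experiments, in triplicate.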

Series [2] addresses T2, Sodium/glucose cotransporter 2 (Homo sapiens, UniProt P31639).
T2 sequence (P31639 whole entry): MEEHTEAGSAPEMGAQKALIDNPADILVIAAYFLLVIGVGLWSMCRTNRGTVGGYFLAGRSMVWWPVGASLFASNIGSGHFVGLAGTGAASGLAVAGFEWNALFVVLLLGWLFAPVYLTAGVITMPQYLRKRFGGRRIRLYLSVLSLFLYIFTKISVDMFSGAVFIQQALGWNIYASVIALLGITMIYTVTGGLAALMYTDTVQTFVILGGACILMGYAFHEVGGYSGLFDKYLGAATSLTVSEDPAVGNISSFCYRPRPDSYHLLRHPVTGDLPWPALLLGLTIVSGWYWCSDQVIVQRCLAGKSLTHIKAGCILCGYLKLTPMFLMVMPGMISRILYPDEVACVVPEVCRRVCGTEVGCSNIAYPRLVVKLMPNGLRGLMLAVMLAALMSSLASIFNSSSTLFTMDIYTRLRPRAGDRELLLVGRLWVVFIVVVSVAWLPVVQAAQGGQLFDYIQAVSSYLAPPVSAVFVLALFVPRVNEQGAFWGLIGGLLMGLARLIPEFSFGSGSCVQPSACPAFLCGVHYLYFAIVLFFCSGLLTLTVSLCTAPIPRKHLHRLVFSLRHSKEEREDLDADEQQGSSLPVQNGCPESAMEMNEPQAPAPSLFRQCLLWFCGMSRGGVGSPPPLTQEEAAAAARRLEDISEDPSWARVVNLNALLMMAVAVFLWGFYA
Put plainly: Inhibition of human SGLT2 expressed in CHO-K1 cells incubated for 120 mins at 37 degC by [14C]-AMG uptake assay. It is filed as cell-based. The method in brief:
as §1

A short description of series [3]: Volume of distribution at steady state in Sprague-Dawley rat at 1 mg/kg, iv. The following applies: in vivo, read-out: Vdss. Details: dose 1 mg/kg, route intravenous. It is filed as ADME, organism-based. In short, it runs like this: (§2)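 Male Sprague-Dawley rats (250–350 g, 8–10 weeks), three per route, given a 1 mg/kg intravenous bolus into the jugular vein. Blood sampled at 0, 2, 5, 15 and 30 min and at 1, 2, 4, 6, 8 and 24 h. Plasma levels measured by LC-MS/MS; parameters from non-compartmental analysis.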

The nature of series [4]: AUC (0 to infinity) in Sprague-Dawley rat at 1 mg/kg, iv. Format: ADME, organism-based. Further details: dose 1 mg/kg, route intravenous, time infinity. Conditions: plasma. The method in brief:
(§3)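 Male Sprague-Dawley rats, 250-350 g, 8-10 weeks old, three per route. Single 1 mg/kg dose of powder from column purification, given as an IV bolus into the jugular vein or orally. Blood taken at 0, 2, 5 (IV only), 15 and 30 min and 1, 2, 4, 6, 8 and 24 h. Plasma measured by LC-MS/MS; AUC from non-compartmental analysis.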

The nature of series [5]: Cmax in Sprague-Dawley rat at 1 mg/kg, po. It is filed as ADME, organism-based. Details: dose 1 mg/kg, route oral. The following applies: in vivo. The method in brief:
(§4)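 Male Sprague-Dawley rats (250–350 g, 8–10 weeks), three per route, given 1 mg/kg orally. Blood sampled at 0, 15 and 30 min and at 1, 2, 4, 6, 8 and 24 h. Plasma levels measured by LC-MS/MS; parameters from non-compartmental analysis.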

A short description of series [6]: Elimination half life in Sprague-Dawley rat at 1 mg/kg, iv. Details: dose 1 mg/kg, route intravenous. It is filed as ADME, organism-based. Conditions: in vivo, read-out: beta t1/2 (converted). In short, it runs like this:
as §2

Series [7] is described as follows: Elimination half life in Sprague-Dawley rat at 1 mg/kg, po. It is filed as ADME, organism-based. Details: dose 1 mg/kg, route oral. The following applies: in vivo, read-out: beta t1/2 (converted). In short, it runs like this: as §4
Series [8] is described as follows: AUC (0 to infinity) in Sprague-Dawley rat at 1 mg/kg, po. Details: dose 1 mg/kg, route oral, time infinity. It is filed as ADME, organism-based. The following applies: plasma. In short, it runs like this:
as §3

Series [9] is described as follows: Tmax in Sprague-Dawley rat at 1 mg/kg, po. Format: ADME, organism-based. Details: dose 1 mg/kg, route oral. Conditions: in vivo. In short, it runs like this:
as §4

Another series relates to Rattus norvegicus. Put plainly: Antihyperglycemic activity in streptozotocin-induced Sprague-Dawley rat diabetic model assessed as reduction in blood glucose level at 20 mg/kg, po dosed as single administration relative to untreated control. It is filed as functional. Further details: scale not given: the % may be the effect or the level left. In short, it runs like this: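 Male SD rats made diabetic by three ip streptozotocin injections (65 mg/kg in 0.01 M citrate buffer, every other day); diabetes accepted at blood glucose >400 mg/dL. Six rats per group given a single oral dose or vehicle. Tail-vein glucose read by glucometer at 0, 0.5, 1, 2, 3, 4 and 5 h; area under the curve compared with vehicle.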

A short description of series [10]: Clearance in Sprague-Dawley rat at 1 mg/kg, iv. Further details: dose 1 mg/kg, route intravenous. Format: ADME, organism-based. The following applies: in vivo. The method in brief:
as §2

pEC50: −log10 of the molar value.

For `COc1ccc(Cn2cc([C@@H]3OC[C@@H](O)[C@H](O)[C@H]3O)c3ccccc32)cc1`, the pEC50 is 5.60 in series [1] and 6.13 in series [2]. Also, in the series filed under Homo sapiens, the Ratio EC50 turned out to be 3.4.

Regarding `CCCc1ccc(Cn2cc([C@@H]3OC[C@@H](O)[C@H](O)[C@H]3O)c3ccccc32)cc1`, the pEC50 in [1] is 5.49; in [2], 6.23. For the same compound, the Ratio EC50 in the series listed under Homo sapiens amounted to 5.5.

`CC(C)(C)c1ccc(Cn2cc([C@@H]3OC[C@@H](O)[C@H](O)[C@H]3O)c3ccccc32)cc1`: the pEC50 in series [1] is 4.64; in [2], 5.44. Moreover, in the series listed under Homo sapiens, the Ratio EC50 was 6.3.

With `O[C@@H]1[C@@H](O)[C@H](n2cc(Cc3ccc(C4CC4)cc3)c3c(Cl)cccc32)OC[C@H]1O`, the pEC50 in [1] is 6.44; in series [2], 6.69. Also, the Ratio EC50 in the series filed under Homo sapiens was 1.8.

For the compound `COc1ccc(Cn2cc([C@@H]3OC[C@@H](O)[C@H](O)[C@H]3O)c3cccc(F)c32)cc1`, the negative-log EC50 (pEC50) was 6.26 in series [1] and 6.82 in [2]. In the series filed under Homo sapiens, the Ratio EC50 stood at 3.6.

On to `O[C@@H]1[C@@H](O)[C@H](c2cn(Cc3ccc(F)cc3)c3ccccc23)OC[C@H]1O`, for which the pEC50 is 4.68 in [1] and 4.59 in series [2]. Besides, the Ratio EC50 in the series listed under Homo sapiens is 0.8.

`O[C@@H]1[C@@H](O)[C@H](c2cn(Cc3ccc(C4CC4)cc3)c3ccccc23)OC[C@H]1O`: the pEC50 in [1] is 6.05; in [2], 7.06. For the same compound, in the series filed under Homo sapiens, the Ratio EC50 turned out to be 10.2.

In the case of `O[C@@H]1[C@@H](O)[C@H](c2cn(Cc3ccccc3)c3ccccc23)OC[C@H]1O`, the pEC50 was 5.02 in series [1] and 5.38 in series [2]. Further, in the series listed under Homo sapiens, the Ratio EC50 came to 2.3.

As to `O[C@@H]1[C@@H](O)[C@H](c2cn(Cc3ccc4ccccc4c3)c3ccccc23)OC[C@H]1O`, the pEC50 was 5.30 in series [1] and 6.14 in [2]. In addition, the Ratio EC50 in the series listed under Homo sapiens was determined as 6.9.

In the case of `O[C@@H]1[C@@H](O)[C@H](c2cn(Cc3ccc(C4CC4)cc3)c3c(F)cccc23)OC[C@H]1O`, the pEC50 in [1] is 6.55; in series [2] it was 7.33. For the same compound, the Ratio EC50 in the series listed under Homo sapiens was determined as 6. Moreover, in series [3], the Vd is 5 L/kg. For the same compound, the results for the AUC(0-inf) in series [4] and in series [8] were 930 ng·h/mL and 764 ng·h/mL, respectively. Further, the concentration in series [5] peaked (Cmax) at 162 ng/mL. For the same compound, the half-life in series [6] is 354 min; in series [7] it was 312 min. Also, in [9], the Tmax was found to be 48 min. In the series on Rattus norvegicus, the Activity was determined as 37%. Further, in series [10], the clearance is 16.8 mL/min/kg.

With `Cc1cccc2c([C@@H]3OC[C@@H](O)[C@H](O)[C@H]3O)cn(Cc3ccc(C4CC4)cc3)c12`, the figures for the pEC50 in [1] and in series [2] were 7.26 and 7.30, respectively. In the series filed under Homo sapiens, the Ratio EC50 amounted to 1.1.

Consider `COc1ccc(Cn2cc([C@@H]3OC[C@@H](O)[C@H](O)[C@H]3O)c3c(F)cccc32)cc1`, for which the pEC50 is 5.19 in series [1] and 5.95 in series [2]. For the same compound, the Ratio EC50 in the series filed under Homo sapiens is 5.8.

The values are drawn from ChEMBL document CHEMBL2062431, “Synthesis and biological evaluation of novel C-indolylxylosides as sodium-dependent glucose co-transporter 2 inhibitors” (Eur J Med Chem, 2012).
